# TAAR1 ag: human TAAR1 agonists, primary screen, Fluo-8 calcium fluorescence, CHO RD-HGA16 cells. Trace amine-associated receptor 1 (Homo sapiens), Q96RJ0. vehicle wells 0%, saturating PEA agonist 100%. activation, % at 3 µM. 360,000 compounds, 0.99% hits. AID 624467, 2012;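 active = activation above the mean activation of all test compounds in the run plus 3 SD, cut at about 38% in these data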
#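 Signal – calcium-sensitive Fluo-8 signal, excitation 470-495, emission 515-575 nm · System – RD-HGA16 (CHO) cells co-expressing Gα16 and hTAAR1 · Incubation – 17-24 h seeding, 75 min 37 °C dye, 30 min RT · Compound dosing – 3 µM single concentration · Repeats – no replicates (n 1)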
# OX1R antag-1: antagonists of human orexin 1 receptor (OX1R); Orexin/Hypocretin receptor type 1 (Homo sapiens), O43613; OX1R-expressing cells, FRET antagonist read-out; inhibition, % at 6.6 µM; 330,000 compounds, 1.8% hits; AID 485270, 2010; in the data active = inhibition mostly above about 38%, no sharp cut-off; inactive = mostly below about 40%
# OX1R antag-2: OX1R (HCRTR1) antagonists, primary screen, fluorescence, CHO/OX1R cells, Fluo-8 calcium, orexin A; Orexin/Hypocretin receptor type 1 (Homo sapiens), O43613; Fluo-8 calcium fluorescence; inhibition, % at 5 µM; 330,000 compounds, 0.43% hits;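 active = inhibition above its plate's threshold, mean inhibition of all tested compounds on the plate plus 3 SD, cut at about 37% in these data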
# TAAR1 antag: human TAAR1 antagonists, primary screen, Fluo-8 calcium fluorescence, CHO RD-HGA16 cells. Trace amine-associated receptor 1 (Homo sapiens), Q96RJ0. antagonist. inhibition, % at 3 µM. 360,000 compounds, 1.5% hits;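 active = inhibition above a per-plate cutoff, the mean inhibition of test compounds on that plate plus 3 SD, cut at about 49% in these data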
#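 System: CHO RD-HGA16 cells bearing hTAAR1. Reagent: EC80 β-phenethylamine stimulus. Schedule: seeding 17-24 h prior, 75-min 37 °C, 30-min RT dye loading. Signal: Fluo-8 intracellular calcium dye fluorescence, real-time kinetic reads. Read-out: % inhibition from peak post-agonist over basal fluorescence ratio. Benchmarks: vehicle wells and EC80 agonist wells. Replicates: n of 1.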
# GPR7 antag: GPR7 receptor antagonists, primary screen, cell-based, fluorescence, single concentration; inhibition, % at 4.4 µM; AID 1861, 2009; GPR7-expressing cells, fluorescence antagonist assay; Neuropeptides B/W receptor type 1 (Homo sapiens), P48145; 290,000 compounds, 1.1% hits; in the data active = inhibition above about 16%, passing the limit was not always enough;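 note: cells stimulated with the agonist NPW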
# Target sequence (P48145 whole entry, looked up): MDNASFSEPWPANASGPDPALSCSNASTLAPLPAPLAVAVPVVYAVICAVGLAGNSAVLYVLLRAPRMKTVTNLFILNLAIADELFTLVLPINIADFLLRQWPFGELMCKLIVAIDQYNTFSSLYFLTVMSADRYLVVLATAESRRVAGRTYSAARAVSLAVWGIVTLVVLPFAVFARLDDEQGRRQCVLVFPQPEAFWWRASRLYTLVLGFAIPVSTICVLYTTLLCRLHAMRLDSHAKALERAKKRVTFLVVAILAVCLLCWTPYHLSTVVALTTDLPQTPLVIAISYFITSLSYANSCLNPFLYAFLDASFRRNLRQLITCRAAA
# CHO parental Ca: ATP-evoked calcium signal inhibitors, parental CHO, primary screen, counter-screen for OX1R antagonist project, cell-based, fluorescence, Fluo-8 calcium dye; parental CHO-K1, ATP-induced calcium, Fluo-8 fluorescence; inhibition, % at 5.6 µM; AID 463079, 2010; 330,000 compounds, 0.63% hits;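 active = inhibition above that plate's mean sample inhibition plus 3 SD, cut at about 26% in these data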
#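 Material – parental CHO cells · Reagent – ATP stimulus · Compound – single nominal dose of 5.6 µM per compound · Detection – Fluo-8 fluorescence · Read-out basis – percent inhibition of calcium signal · Controls – ATP-challenged DMSO wells low, unchallenged DMSO wells high · Repeats – no replicates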
# GPR7 antag conf: GPR7 receptor antagonists, confirmation, cell-based, fluorescence, single concentration | shares compounds with GPR7 antag | GPR7-expressing cells, calcium fluorescence antagonist mode | inhibition, % at 4.4 µM | 2,400 compounds, 52% hits | AID 1952, 2009; in the data active = inhibition above about 24%;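 note: stimulated with the GPR7 agonist NPW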
# MCHR1 antag: MCHR1 antagonists in cells, counter-screen for GPR7 antagonist project, cell-based, fluorescence, human; shares compounds with GPR7 antag; MCHR1-expressing cells, fluorescence antagonist assay; inhibition, % at 4.4 µM; 2,400 compounds, 62% hits; AID 2148, 2009; in the data active = inhibition above about 22%
# Numbers stand for hits; . = inactive; / = not tested or not shown; ! = not active in a repeat. Only some compounds are listed: those with a hit (about 4.5% of all), similar ones and a draw of the others.
SMILES,TAAR1 ag,OX1R antag-1,OX1R antag-2,TAAR1 antag,GPR7 antag,CHO parental Ca,GPR7 antag conf,MCHR1 antag
N=c1n(Cc2ccccc2)c2ccccc2n1Cc1ccccc1,.,.,.,.,.,.,/,/
COc1ccccc1-c1ccc(SCc2cccc(F)c2)nn1,.,.,.,.,29,.,36,56
O=C(c1cccc(S(=O)(=O)N2CCCCC2)c1)N(CCc1ccccc1)Cc1ccccc1,.,.,.,.,/,.,/,/
CC(OC(=O)c1cccc(-n2cnnn2)c1)c1nc2ccccc2c(=O)[nH]1 (stereo unspecified),.,.,.,.,/,.,/,/
C[C@@H]1ON(C)[C@H]2C[C@H]3c4cc(Br)ccc4CCN3C[C@@H]12,.,/,/,.,/,/,/,/
COc1cc(/C=C(\C#N)C(=O)Nc2ccc(C(=O)O)cc2)ccc1OC(=O)c1cccc(F)c1,.,.,.,.,31,.,34,.
CC(NC(=S)NC1CCCCC1)c1ccc(C(C)(C)C)cc1 (stereo unspecified),.,.,.,.,25,.,40,61
Cc1ccc2nc3c(cc(C(=O)NCc4ccco4)c(=N)n3C3CCCC3)c(=O)n2c1,.,.,.,.,.,.,/,/
C=CCn1c(SCC(=O)Nc2ccc3c(c2)OCCO3)nc2cc(C(=O)O)ccc2c1=O,.,.,.,.,/,.,/,/
Cn1cccc1/C=C(/C#N)c1ccc(F)cc1,.,.,.,.,26,.,.,.
Cc1ccc(C)c(CN2CCC(CNC(=O)Nc3ccc(C)c(C)c3)CC2)c1,.,.,.,.,36,.,.,25
CCC(C)c1ccc(N(C(=O)c2ccco2)C(C(=O)NC2CCCC2)c2cccnc2)cc1 (stereo unspecified),.,.,.,.,50.8,.,.,.
N/C(=N\OC(=O)COc1ccccc1)c1ccc(Cl)cc1,.,.,.,.,24,.,.,.
O=C(Nc1ccccc1)c1nc[nH]c1C(=O)N1CCc2ccccc2C1,.,.,.,.,/,.,/,/
O=S(=O)(Nc1cccc(-c2cn3c(n2)SCC3)c1)c1ccc(F)cc1F,.,.,.,.,25,.,.,.
O=C(CCN1C(=O)c2ccccc2S1(=O)=O)Nc1nc2c(s1)CCCC2,.,.,.,.,.,.,/,/
NC(N)=NS(=O)(=O)c1ccc(NC(=S)NC(=O)Cc2ccc(Cl)cc2)cc1,.,.,.,.,/,.,/,.
Cc1nc(N2CCC(C)CC2)c2c(C)c(C(=O)Nc3cccc(C(F)(F)F)c3)sc2n1,.,.,.,.,25,.,.,.
CCOC(=O)C1(Cc2cccc(OC)c2)CCCN(S(=O)(=O)CC)C1 (stereo unspecified),.,.,.,.,27,.,.,.
COc1ccccc1N(C(=O)c1snc(C(N)=O)c1N)C(C(=O)NC1CCCC1)c1ccc2ncccc2c1 (stereo unspecified),.,.,.,.,.,.,/,/
Cc1ccc(-n2nnnc2CNC(=O)c2ccc([N+](=O)[O-])o2)cc1C,.,.,.,.,/,.,/,/
CCN(CC)CCNC(=O)c1ccc(NC(=O)c2cn(-c3ccccc3)nc2-c2cccs2)cc1,.,.,.,.,22,.,35,45
CCCCC(=O)Nc1cccn2ncnc12,.,.,.,.,.,.,/,/
CC(C)C(C(=O)N1CCOCC1)N1C(=O)c2ccccc2C1=O (stereo unspecified),.,.,.,.,.,.,/,/
CS(=O)(=O)c1ccc2nc(NC(=O)c3ccccc3Cl)sc2c1,.,/,/,.,.,/,/,/
CN1CCCN(C(=O)c2cc(-c3ccc(Cl)c(Cl)c3Cl)nc3ccccc23)CC1,.,.,.,.,21,.,31,39
